Results gathered from unrelated publications.
Protocols differ between the studies behind these lines.

Compound	target	assay	setting	measurement	value
CNCCN1CCC(OCc2ccccc2)CC1	Protein arginine N-methyltransferase 6 (PRMT6, Homo sapiens, UniProt Q96LA8)	thermal stability, DSF	200 µM	ΔTm	11.3 °C
COc1ncccc1-c1cnn2ccc(N3CCN(C(=O)OC(C)C)CC3)nc12	Receptor-interacting serine/threonine-protein kinase 4 (RIPK4, Homo sapiens, UniProt P57078)	binding, competition with immobilised ligand	1 µM	remaining binding	70%
C#Cc1n[nH]c2c(-c3cn(C(C)c4ccccn4)c(=O)[nH]c3=O)cc(F)cc12 (stereo not shown)	Insulin-like growth factor 1 receptor (IGF1R, Homo sapiens, UniProt P08069)	enzyme activity, inhibitor	1 µM	inhibition	-0.9%
CCN(CC)CCCC[C@H](NC(=O)[C@H](CC(C)C)NC(=O)[C@H](C)NC(=O)[C@H](Cc1ccccc1)NC(=O)c1ccc(C(C)(C)C)cc1)C(=O)N[C@@H](CO)C(=O)OC	Histone acetyltransferase p300 (EP300, Homo sapiens, UniProt Q09472)	thermal stability, DSF	25 µM	ΔTm	0.7 °C
CC[C@@H]1CN2CC[C@@]3(O)C(=Nc4cccc(C)c43)[C@@H]2C[C@@H]1/C(=C\OC)C(=O)OC	Delta-type opioid receptor (OPRD1, Homo sapiens, UniProt P41143)	β-arrestin recruitment, agonist	–	Emax	> 100%
COc1ccc(S(=O)(=O)N(CC(=O)NO)CC(C)C)cc1	Neutrophil collagenase (MMP8, Homo sapiens, UniProt P22894)	enzyme activity, inhibitor	0.1 µM	inhibition	43%
Cc1nn(C)cc1-c1nc2c(N3CCN(Cc4ccc(Cl)cc4)CC3)c(Cl)cnc2[nH]1	Tyrosine-protein kinase ABL1, non-phosphorylated (ABL1, Homo sapiens, UniProt P00519, F317L)	binding, competition with immobilised ligand	1 µM	remaining binding	100%
O=C(O)C(F)(F)C(F)(F)C(F)(F)C(F)(F)C(F)(F)C(F)(F)C(F)(F)F	Solute carrier family 22 member 11 (SLC22A11, Homo sapiens, UniProt Q9NSA0)	transporter uptake, substrate	pH 6.8	Km	9.95 µM
Cn1cc(-c2cc(F)cc(N3CCn4c(cc5c4CCCC5)C3=O)c2CO)cc(Nc2ccc(N3CCN(C4COC4)CC3)cn2)c1=O	Tyrosine-protein kinase ABL1 (ABL1, Homo sapiens, UniProt P00519, T315I)	enzyme activity, inhibitor	0.1 µM	inhibition	4%
Nc1ncc(-c2nc(N3CCOCC3)nc(N3CCOCC3)n2)c(C(F)F)n1	Androgen receptor (AR, Homo sapiens, UniProt P10275)	cell-free assay, radioligand	10 µM	remaining signal	89.3%
